From ChEMBL document CHEMBL5653605, “Reduced VEGF production, angiogenesis, and vascular regrowth contribute to the antitumor properties of dual mTORC1/mTORC2 inhibitors” (Cancer Res, 2011)
pIC50: −log10 of the molar value. Active and inactive are the calls of the source. No cut-off for these calls is given here.

How the values were obtained:
[1] = molecular target: Phosphatidylinositol 4,5-bisphosphate 3-kinase catalytic subunit gamma isoform (Homo sapiens, UniProt P48736); test: Inhibition of PI3Kgamma (unknown origin) in presence of ATP by HTRF assay
In short: (§1)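 PI3K activity by HTRF assay at […] ATP.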

[2] = Inhibition of MAPK (unknown origin) signaling axis assessed as reduction in phosphorylated ERK1/2 level by cell based assay; conditions: Homo sapiens
[3] = molecular target: Proto-oncogene tyrosine-protein kinase Src (Homo sapiens, UniProt P12931); test: Inhibition of SRC (unknown origin) assessed as reduction in phosphorylated FAK level by cell based assay
OVCAR-5 [4] = test: Antitumor activity against human OVCAR-5 cells xenografted in nu/nu CD-1 mouse assessed as maximal tumor regression at 50 mg/kg qd administered for 14 days in presence of sunitinib and measured twice weekly relative to control; format: functional; conditions: time 14 day
[5] = Drug concentration in nu/nu CD-1 mouse plasma xenografted with human GEO cells at 65 mg/kg administered for 12 days and measured 2 hrs post last dose; format: ADME, organism-based
In short: (§2)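 nu/nu CD-1 mice bearing s.c. right-flank GEO xenografts dosed at 65 mg/kg for 12 days; plasma drug level sampled at 2 or 8 h after last dose; median reported.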

[6] = molecular target: Eukaryotic translation initiation factor 4E-binding protein 1 (Homo sapiens) (UniProt Q13541); test: Inhibition of 4E-BP1 phosphorylation at Ser 37/46 residues in serum deprived/insulin stimulated human OVCAR-3 cells harboring PTEN and wild type PI3K preincubated for 2 hrs followed by insulin stimulation and measured immediately by Western blot analysis; format: cell-based; conditions: dose 0.001-10 µM
mTORC2 = mTORC2 (Homo sapiens, UniProt P42345); test: Competitive inhibition of mTORC2 immunoprecipitated from human HeLa cells using His-tagged 4E-BP1 as substrate incubated for 30 mins in presence of ATP by chemiluminescence based ELISA
In short: (§3)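 Native mTORC1 or mTORC2 complex immunoprecipitated from HeLa lysates; kinase reaction run at 1 mM ATP.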

Mus musculus [7] = test: In vivo inhibition of 4E-BP1 phosphorylation at Ser37/46 residues in nu/nu CD-1 mouse xenografted with human GEO cells at 65 mg/kg administered for 12 days and measured 2 hrs post last dose by Western blot analysis; format: functional, organism-based; conditions: time 290.0 hrs
In short: (§4)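 nu/nu CD-1 mice carrying s.c. GEO flank xenografts dosed 65 mg/kg for 12 days; tumors snap-frozen 2, 8, 24 h after dosing, homogenized in Triton X-100/HEPES pH 7.4 lysis buffer with phosphatase inhibitors; phospho and total 4E-BP1 (37/46), Akt (S473), S6 (235/236) quantified by Western blot; n=2.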

Mus musculus [8] = test: In vivo inhibition of S6 phosphorylation at 235/236 residues in nu/nu CD-1 mouse xenografted with human GEO cells at 65 mg/kg administered for 12 days and measured 2 to 24 hrs post last dose by Western blot analysis; format: functional, organism-based; conditions: time 290-312 hrs; in short: as §4
OVCAR-3 [9] = test: (§5) Inhibition of S6K phosphorylation at 235/236 residues in serum deprived/insulin stimulated human OVCAR-3 cells harboring PTEN and wild type PI3K at 0.001 to 10 uM preincubated for 2 hrs followed by insulin stimulation and measured immediately by Western blot analysis; format: cell-based; conditions: dose 0.001-10 µM
mTORC1 = mTORC1 (Homo sapiens, UniProt P42345); test: Competitive inhibition of mTORC1 immunoprecipitated from human HeLa cells using His-tagged 4E-BP1 as substrate incubated for 30 mins in presence of ATP by chemiluminescence based ELISA; in short: as §3
[10] = molecular target: T1, Serine/threonine-protein kinase mTOR (Homo sapiens, UniProt P42345); test: Inhibition of mTOR (unknown origin) assessed as reduction in 4E-BP1 phosphorylation by cell based assay
[11] = molecular target: Vascular endothelial growth factor receptor 2 (Homo sapiens, UniProt P35968); test: Inhibition of VEGFR2 phosphorylation (unknown origin) by cell based assay
NCI-H292 [12] = test: Antitumor activity against human NCI-H292 cells xenografted in nu/nu CD-1 mouse assessed as tumor growth inhibition at 50 mg/kg qd administered for 21 days and measured twice weekly relative to control; format: functional; conditions: NCI-H292, 504 h, time 21 day, read-out: TGI
In short: (§6)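 Xenograft combination study: H292 or Ovar-5 cells implanted s.c. in the right flank of nu/nu CD-1 mice. Ovar-5 cells grown in RPMI with 10% serum and 1% L-glutamine. […] Tumor growth followed, with growth inhibition reported as median TGI over the dosing period.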

[13] = molecular target: Phosphatidylinositol 4,5-bisphosphate 3-kinase catalytic subunit beta isoform (Homo sapiens, UniProt P42338); test: Inhibition of PI3Kbeta (unknown origin) in presence of ATP by HTRF assay; in short: as §1
NCI-H292 [14] = test: Antitumor activity against human NCI-H292 cells xenografted in nu/nu CD-1 mouse assessed as tumor growth inhibition at 50 mg/kg qd administered for 21 days in presence of sunitinib and measured twice weekly relative to control; format: functional; conditions: NCI-H292, 504 h, time 21 day, read-out: TGI; in short: as §6
OVCAR-5 [15] = test: Antitumor activity against human OVCAR-5 cells xenografted in nu/nu CD-1 mouse assessed as tumor growth inhibition at 50 mg/kg qd administered for 14 days in presence of sunitinib and measured twice weekly relative to control; format: functional; conditions: OVCAR-5, 336 h, time 14 day, read-out: TGI; in short: as §6
Ephrin type-A receptor 2 = Ephrin type-A receptor 2 (Homo sapiens, UniProt P29317); test: Inhibition of EphA2 phosphorylation (unknown origin) by cell based assay
GEO = test: Antitumor activity against human GEO cells xenografted in nu/nu CD-1 mouse assessed as slower tumor growth at 65 mg/kg administered once a day for 12 days and measured twice weekly; format: functional, organism-based; conditions: time 12.0 day
[16] = molecular target: T1, Serine/threonine-protein kinase mTOR; test: Inhibition of mTOR (unknown origin)
NCI-H292 [17] = test: Antitumor activity against human NCI-H292 cells xenografted in nu/nu CD-1 mouse assessed as maximal tumor regression at 50 mg/kg qd administered for 21 days in presence of sunitinib and measured twice weekly relative to control; format: functional; conditions: time 21 day
OVCAR-3 [18] = test: as §5, with “S6K” for “S6K phosphorylation”, “PI3K assessed as inhibition of s6 substrate phosphorylation at […] residue” for “PI3K”; format: cell-based; conditions: dose 0.001-10 µM
[19] = molecular target: Epidermal growth factor receptor (Homo sapiens, UniProt P00533); test: Inhibition of EGFR phosphorylation (unknown origin) by cell based assay
[20] = molecular target: Proline-rich AKT1 substrate 1 (Homo sapiens) (UniProt Q96B36); test: Inhibition of PRAS40 phosphorylation at Ser 246 residue in serum deprived/insulin stimulated human OVCAR-3 cells harboring PTEN and wild type PI3K preincubated for 2 hrs followed by insulin stimulation and measured immediately by Western blot analysis; format: cell-based; conditions: dose 0.001-10 µM
OVCAR-5 [21] = test: Antitumor activity against human OVCAR-5 cells xenografted in nu/nu CD-1 mouse assessed as tumor growth inhibition at 50 mg/kg qd administered for 14 days and measured twice weekly relative to control; format: functional; conditions: OVCAR-5, 336 h, time 14 day, read-out: TGI; in short: as §6
[22] = molecular target: RAC-alpha serine/threonine-protein kinase (Homo sapiens) (UniProt P31749); test: Inhibition of AKT phosphorylation at Ser 473 site in serum deprived/insulin stimulated human OVCAR-3 cells harboring PTEN and wild type PI3K preincubated for 2 hrs followed by insulin stimulation and measured immediately by Western blot analysis; format: cell-based; conditions: dose 0.001-10 µM
[23] = Drug concentration in nu/nu CD-1 mouse plasma xenografted with human GEO cells at 65 mg/kg administered for 12 days and measured 8 hrs post last dose; format: ADME, organism-based; in short: as §2
Mus musculus [24] = test: In vivo inhibition of AKT phosphorylation at Ser473 residues in nu/nu CD-1 mouse xenografted with human GEO cells at 65 mg/kg administered for 12 days and measured 2 to 24 hrs post last dose by Western blot analysis relative to control; conditions: time 290-312 hrs
OVCAR-5 [25] = test: Antitumor activity against human OVCAR-5 cells xenografted in nu/nu CD-1 mouse assessed as tumor growth inhibition at 40 mg/kg qd administered for 14 days in presence of OSI-027 and measured twice weekly relative to control; format: functional; conditions: OVCAR-5, 336 h, time 14 day, read-out: TGI; in short: as §6
NCI-H292 [26] = test: Antitumor activity against human NCI-H292 cells xenografted in nu/nu CD-1 mouse assessed as tumor growth inhibition at 40 mg/kg qd administered for 21 days in presence of OSI-027 and measured twice weekly relative to control; format: functional; conditions: NCI-H292, 504 h, time 21 day, read-out: TGI; in short: as §6
NCI-H292 [27] = test: Antitumor activity against human NCI-H292 cells xenografted in nu/nu CD-1 mouse assessed as maximal tumor regression at 40 mg/kg qd administered for 21 days in presence of OSI-027 and measured twice weekly relative to control; format: functional; conditions: time 21 day
NCI-H292 [28] = test: Antitumor activity against human NCI-H292 cells xenografted in nu/nu CD-1 mouse assessed as tumor growth inhibition at 40 mg/kg qd administered for 21 days and measured twice weekly relative to control; format: functional; conditions: NCI-H292, 504 h, time 21 day, read-out: TGI; in short: as §6
OVCAR-5 [29] = test: Antitumor activity against human OVCAR-5 cells xenografted in nu/nu CD-1 mouse assessed as tumor growth inhibition at 40 mg/kg qd administered for 14 days and measured twice weekly relative to control; format: functional; conditions: OVCAR-5, 336 h, time 14 day, read-out: TGI; in short: as §6
OVCAR-5 [30] = test: Antitumor activity against human OVCAR-5 cells xenografted in nu/nu CD-1 mouse assessed as maximal tumor regression at 40 mg/kg qd administered for 14 days in presence of OSI-027 and measured twice weekly relative to control; format: functional; conditions: time 14 day

Eukaryotic translation initiation factor 4E-binding protein 1 (Homo sapiens), sequence (Q13541 whole entry): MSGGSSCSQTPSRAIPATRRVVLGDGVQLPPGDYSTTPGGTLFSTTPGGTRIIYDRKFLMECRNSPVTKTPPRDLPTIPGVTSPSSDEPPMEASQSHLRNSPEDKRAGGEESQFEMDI
Vascular endothelial growth factor receptor 2, sequence (P35968 whole entry): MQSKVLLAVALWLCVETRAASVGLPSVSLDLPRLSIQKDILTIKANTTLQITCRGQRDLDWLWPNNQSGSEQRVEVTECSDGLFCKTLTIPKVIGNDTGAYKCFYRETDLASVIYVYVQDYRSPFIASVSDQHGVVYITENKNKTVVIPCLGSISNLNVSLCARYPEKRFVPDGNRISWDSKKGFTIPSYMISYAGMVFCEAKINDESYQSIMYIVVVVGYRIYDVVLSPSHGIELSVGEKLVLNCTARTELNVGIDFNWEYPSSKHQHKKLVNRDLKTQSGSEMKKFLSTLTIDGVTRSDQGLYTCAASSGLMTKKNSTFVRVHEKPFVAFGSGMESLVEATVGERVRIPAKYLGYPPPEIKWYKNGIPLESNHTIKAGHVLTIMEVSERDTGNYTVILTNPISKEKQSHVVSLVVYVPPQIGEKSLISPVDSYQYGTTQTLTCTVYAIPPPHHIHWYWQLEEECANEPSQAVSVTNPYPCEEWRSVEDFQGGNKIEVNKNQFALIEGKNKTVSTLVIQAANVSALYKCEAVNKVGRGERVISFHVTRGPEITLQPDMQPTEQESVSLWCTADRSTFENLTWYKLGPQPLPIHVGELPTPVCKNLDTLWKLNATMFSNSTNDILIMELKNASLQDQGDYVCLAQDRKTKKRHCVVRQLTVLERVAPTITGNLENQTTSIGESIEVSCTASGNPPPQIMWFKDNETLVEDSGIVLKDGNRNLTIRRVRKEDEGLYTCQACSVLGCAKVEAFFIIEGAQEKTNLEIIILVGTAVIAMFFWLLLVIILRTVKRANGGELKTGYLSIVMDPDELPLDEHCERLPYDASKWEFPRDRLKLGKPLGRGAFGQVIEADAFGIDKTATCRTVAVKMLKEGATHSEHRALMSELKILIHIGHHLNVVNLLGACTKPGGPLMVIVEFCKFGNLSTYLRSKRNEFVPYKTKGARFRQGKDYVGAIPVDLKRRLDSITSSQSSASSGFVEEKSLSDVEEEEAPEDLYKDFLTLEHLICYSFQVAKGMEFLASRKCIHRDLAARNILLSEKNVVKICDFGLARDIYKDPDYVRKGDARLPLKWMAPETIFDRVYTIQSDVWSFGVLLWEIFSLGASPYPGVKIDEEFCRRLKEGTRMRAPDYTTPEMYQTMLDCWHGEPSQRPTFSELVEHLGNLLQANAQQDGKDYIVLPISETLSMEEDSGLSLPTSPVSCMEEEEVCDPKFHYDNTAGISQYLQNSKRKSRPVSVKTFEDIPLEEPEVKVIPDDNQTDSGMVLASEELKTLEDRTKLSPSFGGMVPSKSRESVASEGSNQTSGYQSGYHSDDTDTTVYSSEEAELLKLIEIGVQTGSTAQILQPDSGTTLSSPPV
RAC-alpha serine/threonine-protein kinase (Homo sapiens), sequence (P31749 whole entry): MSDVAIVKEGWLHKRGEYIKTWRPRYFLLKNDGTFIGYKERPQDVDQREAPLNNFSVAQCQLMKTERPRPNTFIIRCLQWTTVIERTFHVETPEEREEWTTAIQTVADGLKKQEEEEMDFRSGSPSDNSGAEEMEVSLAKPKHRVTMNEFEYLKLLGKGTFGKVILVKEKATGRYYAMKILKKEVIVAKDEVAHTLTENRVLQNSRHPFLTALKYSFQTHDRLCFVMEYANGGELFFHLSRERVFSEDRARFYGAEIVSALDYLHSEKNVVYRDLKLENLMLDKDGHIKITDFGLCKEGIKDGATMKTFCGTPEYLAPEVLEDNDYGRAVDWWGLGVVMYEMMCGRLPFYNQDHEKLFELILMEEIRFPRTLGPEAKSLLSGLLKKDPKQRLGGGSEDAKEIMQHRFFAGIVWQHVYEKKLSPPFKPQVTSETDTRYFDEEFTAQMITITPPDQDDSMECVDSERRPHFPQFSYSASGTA
Phosphatidylinositol 4,5-bisphosphate 3-kinase catalytic subunit gamma isoform, sequence (P48736 whole entry, canonical isoform): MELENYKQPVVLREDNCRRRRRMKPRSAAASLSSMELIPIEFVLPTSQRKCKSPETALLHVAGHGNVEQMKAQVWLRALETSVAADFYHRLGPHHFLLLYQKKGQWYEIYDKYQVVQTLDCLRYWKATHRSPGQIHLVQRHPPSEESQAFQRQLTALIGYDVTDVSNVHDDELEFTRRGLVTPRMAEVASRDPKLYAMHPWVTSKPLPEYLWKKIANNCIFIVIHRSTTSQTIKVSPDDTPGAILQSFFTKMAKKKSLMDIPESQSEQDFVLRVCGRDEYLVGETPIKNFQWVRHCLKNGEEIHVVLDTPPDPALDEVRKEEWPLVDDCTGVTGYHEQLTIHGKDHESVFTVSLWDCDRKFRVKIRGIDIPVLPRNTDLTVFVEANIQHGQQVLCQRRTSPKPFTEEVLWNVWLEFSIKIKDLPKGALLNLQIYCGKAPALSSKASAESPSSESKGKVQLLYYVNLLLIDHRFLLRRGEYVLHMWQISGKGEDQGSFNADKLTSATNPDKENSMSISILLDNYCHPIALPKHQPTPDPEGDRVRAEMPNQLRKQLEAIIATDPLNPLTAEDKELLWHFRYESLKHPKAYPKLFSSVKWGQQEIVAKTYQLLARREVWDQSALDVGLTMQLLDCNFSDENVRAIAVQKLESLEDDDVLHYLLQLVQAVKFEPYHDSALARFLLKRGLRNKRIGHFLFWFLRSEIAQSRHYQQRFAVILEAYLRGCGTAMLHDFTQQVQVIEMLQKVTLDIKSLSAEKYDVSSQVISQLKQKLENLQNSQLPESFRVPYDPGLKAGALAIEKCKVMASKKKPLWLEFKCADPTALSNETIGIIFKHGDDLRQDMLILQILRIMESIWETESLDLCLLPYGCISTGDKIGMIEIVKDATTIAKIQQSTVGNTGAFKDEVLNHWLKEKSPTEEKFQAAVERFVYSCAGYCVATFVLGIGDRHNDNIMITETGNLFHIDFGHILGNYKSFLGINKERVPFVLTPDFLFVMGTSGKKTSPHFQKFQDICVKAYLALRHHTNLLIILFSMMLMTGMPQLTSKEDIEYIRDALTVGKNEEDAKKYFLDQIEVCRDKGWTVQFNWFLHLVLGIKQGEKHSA
Ephrin type-A receptor 2, sequence (P29317 whole entry): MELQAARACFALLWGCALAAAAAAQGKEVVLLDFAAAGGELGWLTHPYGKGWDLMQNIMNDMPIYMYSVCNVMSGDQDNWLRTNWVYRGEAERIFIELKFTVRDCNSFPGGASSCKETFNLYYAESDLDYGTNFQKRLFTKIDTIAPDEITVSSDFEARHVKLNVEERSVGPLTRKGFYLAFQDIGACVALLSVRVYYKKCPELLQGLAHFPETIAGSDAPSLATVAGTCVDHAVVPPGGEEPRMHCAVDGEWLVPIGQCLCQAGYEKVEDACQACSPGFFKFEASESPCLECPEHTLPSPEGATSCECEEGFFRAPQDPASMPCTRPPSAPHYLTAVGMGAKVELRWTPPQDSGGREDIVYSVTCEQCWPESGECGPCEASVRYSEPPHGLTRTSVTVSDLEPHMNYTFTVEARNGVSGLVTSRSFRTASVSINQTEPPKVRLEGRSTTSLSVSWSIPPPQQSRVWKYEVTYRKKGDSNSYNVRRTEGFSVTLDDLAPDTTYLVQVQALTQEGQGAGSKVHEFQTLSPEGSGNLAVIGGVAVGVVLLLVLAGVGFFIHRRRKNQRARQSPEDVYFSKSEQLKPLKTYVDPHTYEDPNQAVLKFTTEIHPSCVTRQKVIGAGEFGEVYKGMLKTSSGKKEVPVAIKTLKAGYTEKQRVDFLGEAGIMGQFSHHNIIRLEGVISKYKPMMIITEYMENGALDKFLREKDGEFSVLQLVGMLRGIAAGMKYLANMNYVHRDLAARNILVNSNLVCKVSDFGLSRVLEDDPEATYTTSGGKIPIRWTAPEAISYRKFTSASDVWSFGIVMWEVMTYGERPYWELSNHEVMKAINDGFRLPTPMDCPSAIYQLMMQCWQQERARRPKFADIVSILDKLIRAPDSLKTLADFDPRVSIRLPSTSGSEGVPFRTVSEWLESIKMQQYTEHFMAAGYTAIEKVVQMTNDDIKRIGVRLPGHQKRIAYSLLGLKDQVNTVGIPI
Proto-oncogene tyrosine-protein kinase Src, sequence (P12931 2-536 limits assumed): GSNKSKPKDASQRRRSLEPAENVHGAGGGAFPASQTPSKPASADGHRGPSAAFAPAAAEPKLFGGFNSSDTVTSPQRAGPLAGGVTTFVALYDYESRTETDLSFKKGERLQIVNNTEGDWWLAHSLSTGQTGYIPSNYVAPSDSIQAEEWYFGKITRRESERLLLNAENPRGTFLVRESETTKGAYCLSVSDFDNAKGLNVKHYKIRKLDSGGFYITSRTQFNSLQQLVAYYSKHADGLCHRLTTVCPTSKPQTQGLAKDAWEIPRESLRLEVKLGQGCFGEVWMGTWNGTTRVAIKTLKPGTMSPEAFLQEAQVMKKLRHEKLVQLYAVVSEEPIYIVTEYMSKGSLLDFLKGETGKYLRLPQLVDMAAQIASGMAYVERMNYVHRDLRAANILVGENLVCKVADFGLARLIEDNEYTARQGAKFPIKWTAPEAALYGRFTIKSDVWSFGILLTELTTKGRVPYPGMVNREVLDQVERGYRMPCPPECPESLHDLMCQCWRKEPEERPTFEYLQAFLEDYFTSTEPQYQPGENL

Structure (SMILES): COc1cccc2cc(-c3nc([C@H]4CC[C@H](C(=O)O)CC4)n4ncnc(N)c34)[nH]c12 [OSI-027]
- pIC50 [1]: 6.38
- pIC50 [2]: < 4.70
- pIC50 [3]: < 4.40
- Activity (OVCAR-5 [4]): 38%
- concentration at 290 h [5]: 21.3 µM
- inhibition [6]: Dose-Dependent Effect
- pIC50 (mTORC2): 7.19
- inhibition (Mus musculus [7]): Active
- inhibition (Mus musculus [8]): Active
- inhibition (OVCAR-3 [9]): Active
- pIC50 (mTORC1): 7.66
- pIC50 [10]: 6.00
- pIC50 [11]: < 4.40
- inhibition in vivo at 50 mg/kg (NCI-H292 [12]): 61%
- pIC50 [13]: < 4.52
- inhibition in vivo at 50 mg/kg (NCI-H292 [14]): 100%
- inhibition in vivo at 50 mg/kg (OVCAR-5 [15]): 100%
- pIC50 (Ephrin type-A receptor 2): < 4.40
- Activity (GEO): Active
- pIC50 [16]: 8.40
- Activity (NCI-H292 [17]): 59%
- inhibition (OVCAR-3 [18]): Active
- pIC50 [19]: < 4.40
- inhibition [20]: Dose-Dependent Effect
- inhibition in vivo at 50 mg/kg (OVCAR-5 [21]): 55%
- inhibition [22]: Dose-Dependent Effect
- concentration at 296 h [23]: 14.9 µM
- inhibition (Mus musculus [24]): Active

Structure (SMILES): CCN(CC)CCNC(=O)c1c(C)[nH]c(/C=C2\C(=O)Nc3ccc(F)cc32)c1C [SUNITINIB]
- inhibition in vivo at 40 mg/kg (OVCAR-5 [25]): 100%
- inhibition in vivo at 40 mg/kg (NCI-H292 [26]): 100%
- Activity (NCI-H292 [27]): 59%
- inhibition in vivo at 40 mg/kg (NCI-H292 [28]): 47%
- inhibition in vivo at 40 mg/kg (OVCAR-5 [29]): 68%
- Activity (OVCAR-5 [30]): 38%
